Drawing on ChEMBL document CHEMBL1128416, “Synthesis and evaluation of 6,7-dihydroxy-2,3,4,8,9,13b-hexahydro-1H- benzo[6,7]cyclohepta[1,2,3-ef][3]benzazepine, 6,7-dihydroxy- 1,2,3,4,8,12b-hexahydroanthr[10,4a,4-cd]azepine, and 10-(aminomethyl)-9,10- dihydro-1,2-dihydroxyanthracene as conformationally restricted analogs of …” (J Med Chem, 1995), this text covers K0.5 for five compounds.

Holding throughout (conditions): Striatum; Membrane
Assay [1] concerns the target D(2) dopamine receptor (Rattus norvegicus) (UniProt P61169). Kind of assay: Binding affinity towards Dopamine receptor D2 by displacing [3H]spiperone radio-ligand in rat striatal membranes by using radioligand competition assay. The format is cell membranes. In outline: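 Same rat striatal membrane preparation as the D1 assay: HEPES/MgCl2 buffer, pH 7.4, 37 °C incubation, filtration and scintillation counting. [3H]spiperone was the radioligand, competed with increasing test concentrations. IC50 derived from the displacement data.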

Assay [2] has as its target D(1A) dopamine receptor (Rattus norvegicus) (UniProt P18901).
For assay [3] the target is unchanged. Kind of assay: Binding affinity to the dopamine receptor D1 by displacing [3H]-SCH- 23390 radio-ligand in rat striatal membranes by using radioligand competition assay. The format is cell membranes. An outline of the steps: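 Striata from male Sprague-Dawley rats (200–400 g), fresh or stored at -70 °C. Homogenized in ice-cold 50 mM HEPES with 4.0 mM MgCl2, pH 7.4, washed twice by centrifugation at 27000g, and resuspended at ~2.0 mg wet weight/mL. Membranes were incubated with 0.3 nM [3H]SCH 23390 and increasing test concentrations for 15 min at 37 °C. Nonspecific binding defined with 1 μM SCH 23390. Filtered, scintillation counted, IC50 derived.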

Each structure is given as a SMILES string.

D(1A) dopamine receptor (Rattus norvegicus), sequence (P18901 whole entry): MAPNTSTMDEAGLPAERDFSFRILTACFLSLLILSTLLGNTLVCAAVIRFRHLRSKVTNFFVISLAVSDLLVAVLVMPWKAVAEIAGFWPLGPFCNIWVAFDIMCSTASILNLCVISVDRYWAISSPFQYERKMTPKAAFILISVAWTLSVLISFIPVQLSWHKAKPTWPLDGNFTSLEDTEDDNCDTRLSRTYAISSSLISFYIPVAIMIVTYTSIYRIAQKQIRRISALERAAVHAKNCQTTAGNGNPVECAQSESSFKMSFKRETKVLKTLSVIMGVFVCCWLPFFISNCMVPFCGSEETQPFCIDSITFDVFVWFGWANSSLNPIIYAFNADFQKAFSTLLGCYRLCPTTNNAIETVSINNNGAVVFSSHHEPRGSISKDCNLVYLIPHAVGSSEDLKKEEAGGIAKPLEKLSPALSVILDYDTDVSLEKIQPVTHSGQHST
D(2) dopamine receptor (Rattus norvegicus), sequence (P61169 whole entry): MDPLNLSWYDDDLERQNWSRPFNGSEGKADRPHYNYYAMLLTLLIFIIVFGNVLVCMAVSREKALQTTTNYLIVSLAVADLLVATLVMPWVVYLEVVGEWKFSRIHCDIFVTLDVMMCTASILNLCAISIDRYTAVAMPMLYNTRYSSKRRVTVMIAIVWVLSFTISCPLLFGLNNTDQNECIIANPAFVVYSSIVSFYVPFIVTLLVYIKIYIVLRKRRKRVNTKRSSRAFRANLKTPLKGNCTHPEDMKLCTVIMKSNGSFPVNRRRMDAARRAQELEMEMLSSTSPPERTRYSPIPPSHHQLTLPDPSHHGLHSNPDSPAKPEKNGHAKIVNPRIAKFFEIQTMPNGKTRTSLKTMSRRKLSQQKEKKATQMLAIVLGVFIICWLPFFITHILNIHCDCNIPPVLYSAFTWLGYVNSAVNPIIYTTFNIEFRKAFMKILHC

As to `Oc1cc2c(cc1O)[C@H]1c3ccccc3CN[C@@H]1CC2`, the K0.5 was 29 nM in assay [1] and 2.4 nM in assay [2].

As to `Oc1cc2c3c(c1O)Cc1ccccc1C3CNCC2` (stereo not given), the results for the K0.5 in assay [3] and in assay [1] were 590 nM and 1250 nM, respectively.

Consider `Oc1cc2c(cc1O)[C@@H](c1ccccc1)CNCC2`, for which the results for the K0.5 in assay [3] and in assay [1] were 11.1 nM and 1870 nM, respectively.

With `NCC1c2ccccc2Cc2c1ccc(O)c2O` (stereo not given), the K0.5 in assay [3] and in assay [1] was over 2500 nM each time.

Regarding `Oc1cc2c3c(c1O)CCc1ccccc1C3CNCC2` (stereo not given), the K0.5 stood at 372 nM in assay [3] and 2150 nM in assay [1].
